DENV2 CPE: inhibitors of DENV2 cytopathic effect; DENV2-infected cells, cytopathic effect rescue, plate reader; CPE inhibition, % at 9.99 µM; actives 1.7% (n = 350,000); AID 651640; in the data active = CPE inhibition above about 20%, passing the limit was not always enough; inconclusive = no clear call, values can overlap the other calls; tested in BHK-21 cells;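 note: 0% = median of neutral control wells and 100% = median of positive control wells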
Cneo AK release: Cryptococcus neoformans lysis via adenylate kinase release. AID 651654. actives 0.2% (n = 360,000). C. neoformans lysis, adenylate kinase release luminescence, 4 h; normalised: neutral wells 0, clomiphene wells 100. lysis activity, % at 15 µM;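 active = mean lysis activity across replicates of at least 80%, whatever share of replicates individually reach that level; inactive = mean lysis activity below 80%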
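Assay system: log-phase C. neoformans yeast / Quantity: yeast cell density of 5 × 10^6 cells/mL / Medium: fresh YPD growth medium / Compound: single dose / Timing: static 4 h at 37 °C with compound, 1 h detection / Measured by: adenylate kinase release luminescence / Read-out: lysis from increased AK signal / Benchmarks: Clomiphene as positive lysis control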
Statin myotox sup: suppressors of simvastatin-induced myotoxicity in C2C12 myotubes; rescue of ATP level, % at 7.49 µM; AID 602340; actives 0.78% (n = 330,000); ATP luminescence, 48 h; scaled: DMSO 0, geranylgeraniol control 100;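 active = mean ATP rescue above about 67%, or every replicate alone reaching that limit, limit read from the data, passing the limit was not always enough; inconclusive = no clear call, values can overlap the other calls; inactive = mean under the limit and some replicate under it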;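 note: myotubes were challenged with 10 µM simvastatin during compound exposure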
Xi reactivation: reactivates the inactive X chromosome in mouse fibroblasts; XiGFP mouse fibroblasts, % GFP-positive cells imaging, 3 d; cells co-treated with 5-aza-dC sensitizer; scaled so ellipticine positive control = 100%; activation, % at 7.58 µM; actives 0.055% (n = 360,000);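 active = mean normalized replicate activation at least 10% and every replicate at or above 10%; inconclusive = only one of the two criteria met; inactive = mean below 10% and not all replicates reach 10%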;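 note: 0% = median of on-plate neutral control wells and 100% = ellipticine 6 µM median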
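Assay system: SV40-immortalized XiGFP fibroblast cells, line 68-5-11; buffer or medium: DMEM plus 5-aza-dC sensitizer; compound: one concentration, pinned; timing: compounds 3 days, fix/stain 15 min at room temperature; benchmarks: positive control ellipticine, 6 µM final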
Starred values were filed as active, the others as inactive; u = inconclusive; x = not tested or not shown; ! = not confirmed by another sample. An excerpt weighted towards active compounds, which were near 2.1% of everything screened.

SMILES	DENV2 CPE	Cneo AK release	Statin myotox sup	Xi reactivation
Brc1cccc(-c2nnc(SCc3nc4ccccc4[nH]3)o2)c1	x	2	42	x
C[C@H](NC(=O)c1ncn(Cc2ccccc2)c1C(=O)N[C@@H](C)c1ccccc1)c1ccccc1	75*	2	1	0
C[C@H](CO)N1C[C@H](C)[C@H](CN(C)S(=O)(=O)c2cccs2)Oc2ccc(NC(=O)Nc3cccc4ccccc34)cc2CC1=O	0	-1	18	0
CO[C@H]1CN(C)C(=O)c2cc(NC(C)=O)ccc2OC[C@H](C)N(C(=O)Cc2cccnc2)C[C@@H]1C	-8	55	-3	0
CCOc1ccc2c(c1)nc(SCC(=O)c1cccs1)n2C	x	4	x	x
C[C@H](CO)N1C[C@H](C)[C@@H](CN(C)C(=O)CCCN(C)C)OCCCC[C@H](C)Oc2ccc(NC(=O)Cc3ccccc3)cc2C1=O	-4	-1	x	0
O=C(C[C@H]1CC[C@@H](NC(=O)c2ccncc2)[C@@H](CO)O1)Nc1ccc(-c2ccccc2)cc1	-3	x	x	-1
C[C@@H]1CN([C@H](C)CO)C(=O)c2cc(NC(=O)CCCN(C)C)ccc2O[C@@H](C)CCCCO[C@@H]1CN(C)C(=O)Nc1ccccc1	u	-4	x	0
C[C@@H]1CN([C@H](C)CO)S(=O)(=O)c2ccc(C3=CCCC3)cc2O[C@@H]1CN(C)C(=O)c1ccccc1	-4	1	-95	0
C[C@H]1CN([C@@H](C)CO)C(=O)Cc2cc(NS(=O)(=O)c3cn(C)cn3)ccc2O[C@@H]1CN(C)Cc1ccc(-c2ccccc2)cc1	9	x	88*	-1
C[C@@H]1CN([C@H](C)CO)C(=O)Cc2cc(NC(=O)c3ccncc3)ccc2O[C@H]1CN(C)S(=O)(=O)c1cn(C)cn1	19	0	-10	0
Nc1ccn([C@@H]2O[C@H](C(=O)NCCc3ccc(F)cc3)[C@@H](O)[C@H]2O)c(=O)n1	87*	1	-6	0
CO[C@@H]1CN(C)C(=O)c2cc(NC(=O)c3cnccn3)ccc2OC[C@H](C)N(C)C[C@@H]1C	-4	-1	-3	0
O=C(NCC[C@@H]1CC[C@@H](NS(=O)(=O)c2ccc(Cl)cc2)[C@@H](CO)O1)Nc1ccc(F)cc1	33*	x	x	1
CCC(=O)N1CC(=O)N2[C@H](CO)[C@@H](c3ccc(C#CC4CCCC4)cc3)[C@@H]2C1	9	x	x	0
Cc1ccc(C2CC2C(=O)NNC(=S)Nc2cccc(C)c2)cc1 (stereo unspecified)	x	2	42	x
O=C(O)c1c[nH]c2ccc(S(=O)(=O)N3CCOCC3)cc12	x	4	107*	x
COc1ccc(C2C(C(C)=O)=C(O)C(=O)N2c2ccc(Br)cn2)cc1 (stereo unspecified)	x	7	136*	x
C[C@H]1CN([C@@H](C)CO)C(=O)c2ccccc2-c2ccccc2CO[C@H]1CN(C)C(=O)Cc1ccccc1	-4	-4	x	0
C[C@H](CO)N1C[C@H](C)[C@@H](CN(C)C(=O)Nc2cccc3ccccc23)OCCCC[C@H](C)Oc2ccc(NS(=O)(=O)c3ccc(F)cc3)cc2C1=O	39*	1	x	0
CCCOn1nnnc1-c1ccccc1	x	x	120*	x
CCC(=O)Nc1nnc(/C=C/c2ccc(OC)cc2)s1	58*	x	x	0
Cc1cccc(NC(=O)CN2CCN(C(=O)c3cc(C4CC4)nn3-c3ccccc3)CC2)c1C	62*	3	3	0
C/C=C/c1ccc([C@@H]2[C@H](CO)N(C(=O)C3CCCC3)C23CN(C(=O)NC(C)C)C3)cc1	-7	x	x	0
CC(C)c1cn(CC[C@@H]2CC[C@H](NC(=O)C3CC3)[C@H](CO)O2)nn1	9	-12	-2	-1
SMILES	DENV2 CPE	Cneo AK release	Statin myotox sup	Xi reactivation
C/C=C/c1ccc([C@@H]2[C@H](CO)N(C(=O)c3cnccn3)C23CN(C(=O)C2CC2)C3)cc1	24*	x	x	0
O=S(=O)(N[C@H]1CC[C@H](CCn2cc(-c3cccnc3)nn2)O[C@@H]1CO)c1ccccc1	29*	0	-9	0
O=C(C[C@H]1CC[C@@H]2[C@H](COC[C@@H](O)CN2Cc2ccc(Oc3ccccc3)cc2)O1)N1CCCCC1	6	4	71*	0
Cc1ccc(S(=O)(=O)N[C@H]2C=C[C@@H](CC(=O)NCCc3ccncc3)O[C@H]2CO)cc1	-2	3	-2	0
CCOC(=O)Cc1nnc(NC(=O)COc2ccc(OC)cc2)s1	x	-1	130*	x
CC(C)NC(=O)Nc1ccc2c(c1)C(=O)N([C@@H](C)CO)C[C@@H](C)[C@@H](CN(C)Cc1ccncc1)OCCCC[C@@H](C)O2	-2	0	x	0
O=C(Nc1nc(=O)c2ccccc2s1)c1ccc(Cl)cc1	x	-5	80*	x
C[C@@H]1CN([C@H](C)CO)S(=O)(=O)c2ccc(C#Cc3ccc(F)cc3)cc2O[C@H]1CN(C)S(=O)(=O)c1cn(C)cn1	-5	-3	3	-1
Cc1noc(C)c1S(=O)(=O)Nc1ccc2c(c1)C(=O)N([C@@H](C)CO)C[C@@H](C)[C@@H](CN(C)C(=O)NC(C)C)OCCCC[C@H](C)O2	7	-2	x	0
C[C@@H]1CN([C@@H](C)CO)C(=O)c2cc(C#CC3(O)CCCC3)cnc2O[C@@H]1CN(C)C(=O)Cc1ccncc1	2	7	29	0
CO[C@H]1CN(C)C(=O)c2ccc(NC(=O)c3cnccn3)cc2OC[C@@H](C)N(CC2CC2)C[C@@H]1C	22*	x	x	0
COc1cccc(C(=O)Nc2ccc3c(c2)C(=O)N(C)C[C@@H](OC)[C@@H](C)CN[C@@H](C)CO3)c1	-1	-1	15	0
COc1ccccc1CNC(=S)NCc1ccc(Cl)cc1	3	137*	-6	0
NC(=O)CC(NC(=O)Cc1ccc(Cl)cc1)c1ccc(NC2CCN(Cc3ccccc3)CC2)c([N+](=O)[O-])c1 (stereo unspecified)	61*	-3	-10	0
CCCNC(=O)C[C@H]1CC[C@H]2[C@@H](COC[C@@H](O)CN2S(=O)(=O)c2ccc(Oc3ccccc3)cc2)O1	-5	90*	-9	0
CC(C)NC(=O)N[C@H]1C[C@@H]2O[C@@H](CO)CC[C@@H]2O[C@@H]1CCc1ccc(-c2ccccc2F)cc1	1	x	x	x
C[C@H]1CCCCO[C@H](CN(C)C(=O)Nc2ccc(F)cc2)[C@@H](C)CN([C@@H](C)CO)C(=O)c2cc(NS(=O)(=O)c3cccs3)ccc2O1	27*	7	38	-1
O=C(CSc1ccc2c(c1)OCCO2)Nc1ccc(Br)cc1	x	1	102*	x
C[C@@H]1CCCCO[C@H](CN(C)C(=O)c2ccccc2)[C@@H](C)CN([C@@H](C)CO)C(=O)c2cc(NC(=O)C3CCCCC3)ccc2O1	2	0	15	0

Bioassay records from PubChem.
